ChEMBL document CHEMBL1122553, “Tetrahydropyrrolo[1,2-a]quinoxalines and tetrahydropyrrolo[1,2-a]pyrido[3,2-a]pyrazines: vascular smooth muscle relaxants and antihypertensive agents” (1984)

Assays:
[1] = tested on: Rattus norvegicus; assay: Antihypertensive activity expressed as maximal change in systolic blood pressure (SBP) from pretreatment levels at either 1.5 or 4 hr after dosing; format: functional, Artery
Summary of the method: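 Male spontaneously hypertensive rats (Okamoto-Aoki, ~300-400 g), fasted at least 16 h, given a single oral 50 mg/kg dose by stomach tube; groups of four, with vehicle-only controls. Systolic pressure taken indirectly by tail plethysmography after 10 min warming at 38 °C, before dosing and at 1.5 and 4 h after. Reported as X ± SE.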

[2] = organism: Oryctolagus cuniculus; assay: The vascular smooth muscle relaxant activity was expressed as percent relaxation of the developed isometric tension in potassium depolarized rabbit aortic smooth muscle; format: functional, Aorta
Summary of the method: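 Transverse thoracic aorta strips from female New Zealand albino rabbits in Krebs solution (95% O2/5% CO2, 37 °C), held at 4 g isometric tension and equilibrated 90 min. Strips were primed with high-K+ (100 mM) solution plus 2.5 mM CaCl2, rinsed, then recontracted. After 20 min of sustained contraction, drug was added at 10⁻⁵ M final. Tension 20 min later was compared with pre-drug tension and given as % relaxation.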

SMILES: COc1cccc(OC)c1CN1CC2CCCN2c2ccccc21 (centres undefined)
- Max SBP [1]: -5 mmHg
- Vascular relaxation [2]: 13%

SMILES: COc1cccc(OC)c1CN1C(=O)C2CCCN2c2ccccc21 (centres undefined)
- Max SBP [1]: -19 mmHg
- Vascular relaxation [2]: 30%

SMILES: COc1cccc(OC)c1CN1CC2CCCN2c2ncccc21 (centres undefined)
- Max SBP [1]: -6 mmHg
- Vascular relaxation [2]: 54%

SMILES: c1ccc2c(c1)NCC1CCCN21 (centres undefined)
- Max SBP [1]: -17 mmHg
- Vascular relaxation [2]: 0%

SMILES: O=C1C2CCCN2c2ccccc2N1Cc1ccccc1 (centres undefined)
- Max SBP [1]: -4 mmHg

SMILES: O=C1C2CCCN2c2ncccc2N1Cc1ccccc1 (centres undefined)
- Max SBP [1]: -39 mmHg
- Vascular relaxation [2]: 0%

SMILES: CN(C)CCN1C(=O)C2CCCN2c2ncccc21 (centres undefined)
- Max SBP [1]: -22 mmHg
- Vascular relaxation [2]: 0%

SMILES: COc1cccc(OC)c1C(=O)N1CC2CCCN2c2ccccc21 (centres undefined)
- Max SBP [1]: -13 mmHg
- Vascular relaxation [2]: 6%

SMILES: O=C1Nc2ccccc2N2CCCC12 (centres undefined)
- Max SBP [1]: -26 mmHg
- Vascular relaxation [2]: 0%

SMILES: O=C1C2CCCN2c2ncccc2N1Cc1ccncc1 (centres undefined)
- Max SBP [1]: -38 mmHg
- Vascular relaxation [2]: 0%

SMILES: COc1cccc(OC)c1CN1C(=O)C2CCCN2c2ncccc21 (centres undefined)
- Max SBP [1]: -18 mmHg
- Vascular relaxation [2]: 5%

SMILES: O=C1C2CCCN2c2ccccc2N1Cc1ccncc1 (centres undefined)
- Max SBP [1]: -2 mmHg

SMILES: COC(=O)C1=C(C)NC(C)=C(C(=O)OC)C1c1ccccc1[N+](=O)[O-] [NIFEDIPINE]
- Max SBP [1]: -68 mmHg
- Vascular relaxation [2]: 75%
